Experimental data reported in article PMC7416514 (Clinical & experimental metastasis, 2011).
Several values for one entry are separate records, joined by “and”; a condition that tells them apart may be missing. Equal entries are not always repeated.

Experiments:
[1] = Preliminary dose finding experiments; assay type: in vivo; settings: 75 mg/kg, intraperitoneally every other day, mice
[2] = Whole body autoradiography tissue uptake; assay type: in vivo, rats; settings: rat, single 12.5 mg/kg dose
Method in brief: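 Rats received a single dose of [14C]-labelled test compound and were sacrificed at timed points up to 24 h. Radioactivity in whole-body sections (brain, striatum, blood) was quantified by phosphoimager against 14C autoradiography standards. Results are μg equivalents/g tissue; limit of quantitation 0.051 μg equivalents/g.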

[3] = phase I study in 40 patients ref 6; cited from earlier work
[4] = tested on: 231-BR cells; assay: 231-BR experimental brain metastasis prevention model; assay type: in vivo, nu/nu NRC mice; settings: for Micrometastases Mean: vehicle 239
Method in brief: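 Female nu/nu NRC mice, 5–7 weeks old, received 175,000 231-BR cells into the left cardiac ventricle. On day 3 they were randomised to test compound or vehicle (2% Cremophor EL, 2% N,N-dimethylacetamide in acidified pH 5 water). Brains were bisected sagittally; ten serial 10-micron sections every 300 microns through the right hemisphere were scored at 50×. Micro and large (>300 micron) lesions are given as mean per section, from two experiments combined, by mixed-model ANOVA with Dunnett adjustment.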

[5] = tested on: TP53 mutant cells; settings: cited from earlier work
[6] = tested on: 231-BR cells; assay: Survival study in 231-BR brain metastasis model; assay type: in vivo, nu/nu NRC mice; settings: 50 mg/kg
[7] = tested on: 231-BR cells; assay: MTT-based viability assay; assay type: cell-based; settings: Homo sapiens, 48 h, read-out: IC50 viability of 231-BR cells
Method in brief: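 231-BR cells in 10% FBS had continuous exposure to test compound over 1–100 nM for 48 h, then an MTT viability read-out. Viability is expressed as percent of vehicle control. There were three separate experiments with n = 4 per point; log10-transformed data went to mixed-model ANOVA with Dunnett post-hoc comparison.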

[8] = tested on: 231-BR cells; assay: Western blot of apoptotic markers and phosphorylated Histone H3; assay type: cell-based, human
Method in brief: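 231-BR cells were treated with test compound at 5 or 10 nM for the indicated times, then lysed and run on SDS-PAGE with immunoblotting. Antibodies: PLK-1, phospho-histone H3, cleaved and total caspase 9, 8 and 3. Tubulin served as the loading control.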

[9] = tested on: 231-BR cells; assay: Clonogenic survival assay with irradiation; assay type: cell-based, human; settings: 40 nM, 2 h prior to irradiation, surviving fraction of 0.1

Compound: C[C@@H](Oc1cc(-n2cnc3ccc(CN4CCN(C)CC4)cc32)sc1C(N)=O)c1ccccc1C(F)(F)F [GSK461364A]
- toxicity in dose finding [1]: toxic causing acute weight loss
- Tissue uptake, Brain ([2]; 0.5 h): 3.192 μg equivalents/g tissue
- Tissue uptake, Brain (striatum) ([2]; 0.5 h): 4.283 μg equivalents/g tissue
- Tissue uptake, Choroid plexus ([2]; 0.5 h): 32.560 μg equivalents/g tissue
- Tissue uptake, Meninges ([2]; 0.5 h): 10.305 μg equivalents/g tissue
- Tissue uptake, Blood (cardiac) ([2]; 0.5 h, listed as [^14C]GSK461364A, 12.5 mg/kg): 2.4 μg equivalents/g tissue and 2.396^a μg equivalents/g tissue
- Drug uptake in the brain or striatum ([2]; 30 min post-injection): 3.2–4.3 μg equivalents/g of tissue
- Tissue uptake, Blood (cardiac) ([2]; 2 h): 0.730 μg equivalents/g tissue
- Tissue uptake, Brain ([2]; 2 h): 0.363 μg equivalents/g tissue
- Tissue uptake, Brain (striatum) ([2]; 2 h): 0.522 μg equivalents/g tissue
- Tissue uptake, Choroid plexus ([2]; 2 h): 9.734 μg equivalents/g tissue
- Tissue uptake, Meninges ([2]; 2 h): 1.236 μg equivalents/g tissue
- Tissue uptake, Blood (cardiac) ([2]; 6 h): 0.183 μg equivalents/g tissue
- Tissue uptake, Brain ([2]; 6 h): 0.088 μg equivalents/g tissue
- Tissue uptake, Brain (striatum) ([2]; 6 h): 0.225 μg equivalents/g tissue
- Tissue uptake, Choroid plexus ([2]; 6 h): 2.790 μg equivalents/g tissue
- Tissue uptake, Meninges ([2]; 6 h): 1.239 μg equivalents/g tissue
- Tissue uptake, Brain ([2]; 24 h): 0.126 μg equivalents/g tissue
- Tissue uptake, Brain (striatum) ([2]; 24 h): 0.288 μg equivalents/g tissue
- Tissue uptake, Choroid plexus ([2]; 24 h): 2.342 μg equivalents/g tissue
- Tissue uptake, Meninges ([2]; 24 h): 4.881 μg equivalents/g tissue
- Tissue uptake, Blood (cardiac) ([2]; 24 h, BLQ = <0.051 μg equivalents/g, 12.5 mg/kg): undetectable
- Tissue uptake, Blood (cardiac) ([2]; 24 h, BLQ = <0.051 μg equivalents/g, listed as [^14C]GSK461364A, 12.5 mg/kg): BLQ^b
- Drug remaining in the brain ([2]; 24 h post-injection): 0.13–0.29 μg equivalents/ g
- limiting toxicities [3]: neutropenia, thrombocytopenia and bone marrow suppression
- phospho-Histone H3 (pHH3) in circulating tumor cells [3]: Increased
- Micrometastases Mean ([4]; 25 mg/kg IP every other day for 27 days from day 3): 177 lesions/ section
- reduction in micrometastases vs vehicle ([4]; 25 mg/kg, statistically insignificant): 26%
- Micrometastases Mean ([4]; 50 mg/kg IP every other day for 27 days from day 3): 159 lesions/ section
- decline in large brain metastases vs vehicle ([4]; 50 mg/kg, treatment started 3 days post-injection): 62%
- sensitivity in TP53 mutant cells [5]: increased sensitivity
- prolonged survival ([6]; treatment started 3 days post-injection): 17%
- survival compared to the vehicle control group ([6]; treatment started day 3, 7 or 14 post-injection): extended survival to the same extent
- IC50 [7]: ~5 nM
- pHH3 levels (Western blot) ([8]; 231-BR cells treated with 5 and 10 nM): increase in pHH3 levels
- cleaved caspase 9 and cleaved caspase 3 (Western blot) ([8]; 231-BR cells treated with 5 or 10 nM): Cleaved caspase 9 and cleaved caspase 3 were observed
- dose enhancement factor [9]: 1.5
